In ChEMBL document CHEMBL1135770, “Synthesis and transporter binding properties of 3beta-[4'-(phenylalkyl, -phenylalkenyl, and -phenylalkynyl)phenyl]tropane-2beta-carboxylic acid methyl esters: evidence of a remote phenyl binding domain on the dopamine transporter” (J Med Chem, 2002) one finds Ki and IC50 data, which are given here for 25 compounds.

Assay [1] addresses T1, Norepinephrine transporter (Rattus norvegicus, UniProt Q9WTR4). Briefly: Tested for the binding affinity towards Norepinephrine transporter in rat cerebral cortex by displacing [3H]nisoxetine radioligand. The class given is tissue-based. In outline: (§1)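 Competition binding with 0.5 nM [³H]nisoxetine as final radioligand concentration.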
In assay [2] the target is Sodium-dependent dopamine transporter (Rattus norvegicus, UniProt P23977). Briefly: 50% Inhibition against dopamine transporter (DAT) in rat striatal tissue by displacing [3H]WIN-35428 radioligand. It counts as tissue-based, Striatum. The procedure, abridged: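 Competition binding with 0.5 nM [³H]WIN35,428 as final radioligand concentration.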
Sequence of Sodium-dependent dopamine transporter (P23977 whole entry): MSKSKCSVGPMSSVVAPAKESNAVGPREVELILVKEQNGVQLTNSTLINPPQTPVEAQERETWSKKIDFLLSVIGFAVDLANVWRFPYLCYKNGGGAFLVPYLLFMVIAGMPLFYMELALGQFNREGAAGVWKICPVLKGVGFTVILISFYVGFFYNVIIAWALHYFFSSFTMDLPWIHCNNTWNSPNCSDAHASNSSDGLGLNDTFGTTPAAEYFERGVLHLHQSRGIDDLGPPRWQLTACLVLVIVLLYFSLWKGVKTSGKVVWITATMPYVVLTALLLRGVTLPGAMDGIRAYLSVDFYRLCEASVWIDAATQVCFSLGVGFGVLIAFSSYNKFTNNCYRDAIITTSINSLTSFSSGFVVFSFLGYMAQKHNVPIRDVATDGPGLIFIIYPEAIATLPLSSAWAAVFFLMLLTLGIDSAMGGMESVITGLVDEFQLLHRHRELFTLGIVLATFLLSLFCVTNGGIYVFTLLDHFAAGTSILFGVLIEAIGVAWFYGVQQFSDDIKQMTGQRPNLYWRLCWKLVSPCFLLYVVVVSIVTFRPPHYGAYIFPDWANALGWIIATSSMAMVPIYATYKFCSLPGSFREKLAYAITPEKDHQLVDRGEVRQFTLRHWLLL
Assay [3] deals with T2, Sodium-dependent serotonin transporter (Rattus norvegicus, UniProt P31652). Briefly: 50% Inhibition against Serotonin transporter in rat midbrain tissue by displacing [3H]paroxetine radioligand. The class given is tissue-based. The procedure, abridged: (§2)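 Competition binding with 0.2 nM [³H]paroxetine as final radioligand concentration.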
T2 sequence (P31652 whole entry): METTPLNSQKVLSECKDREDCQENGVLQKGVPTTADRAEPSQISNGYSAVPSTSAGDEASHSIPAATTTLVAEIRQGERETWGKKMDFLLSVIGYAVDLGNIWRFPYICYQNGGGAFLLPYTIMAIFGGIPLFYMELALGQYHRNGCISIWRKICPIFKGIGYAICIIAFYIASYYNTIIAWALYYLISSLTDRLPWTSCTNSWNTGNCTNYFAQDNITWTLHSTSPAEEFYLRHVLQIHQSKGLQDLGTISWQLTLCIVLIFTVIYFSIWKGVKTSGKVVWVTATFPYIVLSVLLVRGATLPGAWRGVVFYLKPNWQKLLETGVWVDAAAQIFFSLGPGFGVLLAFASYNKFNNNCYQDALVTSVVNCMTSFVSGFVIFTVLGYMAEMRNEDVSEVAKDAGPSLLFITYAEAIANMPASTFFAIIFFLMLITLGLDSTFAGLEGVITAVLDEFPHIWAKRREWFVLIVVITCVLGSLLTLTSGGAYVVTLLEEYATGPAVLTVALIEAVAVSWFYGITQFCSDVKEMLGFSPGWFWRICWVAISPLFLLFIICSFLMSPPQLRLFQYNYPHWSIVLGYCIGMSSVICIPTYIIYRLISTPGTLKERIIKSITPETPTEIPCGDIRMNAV
Assay [4] addresses T2, Sodium-dependent serotonin transporter. Briefly: Tested for the binding affinity towards Serotonin transporter in rat midbrain tissue by displacing [3H]paroxetine radioligand. The class given is tissue-based. The procedure, abridged:
as §2

The target in assay [5] is T1, Norepinephrine transporter. Briefly: 50% Inhibition against Norepinephrine transporter in rat cerebral cortex by displacing [3H]nisoxetine radioligand. The class given is tissue-based. In outline: as §1

T1 sequence (Q9WTR4 whole entry): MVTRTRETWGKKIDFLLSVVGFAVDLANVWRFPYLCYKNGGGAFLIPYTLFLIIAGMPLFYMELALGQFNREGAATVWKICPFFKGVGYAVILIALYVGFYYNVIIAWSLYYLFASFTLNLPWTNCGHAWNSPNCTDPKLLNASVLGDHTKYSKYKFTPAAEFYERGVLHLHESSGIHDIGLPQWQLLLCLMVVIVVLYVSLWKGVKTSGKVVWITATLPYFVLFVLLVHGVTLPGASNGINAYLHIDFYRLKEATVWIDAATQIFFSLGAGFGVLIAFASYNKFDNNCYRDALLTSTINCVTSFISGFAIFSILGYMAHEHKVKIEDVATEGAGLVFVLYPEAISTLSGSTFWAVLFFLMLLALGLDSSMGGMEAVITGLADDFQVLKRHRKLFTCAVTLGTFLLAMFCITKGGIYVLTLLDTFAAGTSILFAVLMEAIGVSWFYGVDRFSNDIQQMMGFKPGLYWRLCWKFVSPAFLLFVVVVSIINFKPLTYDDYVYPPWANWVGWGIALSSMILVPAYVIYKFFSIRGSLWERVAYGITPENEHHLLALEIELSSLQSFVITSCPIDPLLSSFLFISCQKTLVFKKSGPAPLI

One may read the Ki as a dissociation constant, usually derived from enzyme kinetics or from competition with a known ligand. In the case of `COC(=O)[C@@H]1C2CC[C@H](C[C@@H]1c1ccccc1)N2C`, in assay [1], the inhibition constant Ki amounted to 55 nM.

Broadly, the IC50 is the concentration at which inhibition is half-maximal. Regarding `COC(=O)C1[C@@H](c2ccc(CCCCc3ccccc3)cc2)CC2CC[C@H]1N2C` (stereo partly specified), the IC50 in assay [2] worked out at 228 nM; in assay [3], 4820 nM; in assay [5], 2310 nM. The Ki in assay [1] is 1390 nM; in assay [4] it was 439 nM.

Turning to `CCCc1ccc([C@H]2CC3CC[C@H](C2C(=O)OC)N3C)cc1` (stereo partly specified), the half-maximal inhibitory concentration (IC50) is 68.5 nM in assay [2], 70.4 nM in assay [3] and 3920 nM in assay [5]. In addition, the inhibition constant Ki is 2360 nM in assay [1] and 6.4 nM in assay [4].

Consider `COC(=O)C1[C@@H](c2ccc3ccccc3c2)CC2CC[C@H]1N2C` (stereo partly specified), for which the half-maximal inhibitory concentration (IC50) in assay [2] was 0.51 nM; in assay [3], 0.8 nM; in assay [5], 21.1 nM. In addition, the inhibition constant (Ki) in assay [1] turned out to be 12.7 nM; in assay [4], 0.07 nM.

For the compound `C=Cc1ccc([C@H]2CC3CC[C@H](C2C(=O)OC)N3C)cc1` (stereo partly specified), the 50% inhibitory concentration (IC50) amounted to 1.24 nM in assay [2], 9.5 nM in assay [3] and 78 nM in assay [5]. Further, the Ki in assay [1] came out at 47 nM; in assay [4] it was 0.86 nM.

Take `CC#Cc1ccc([C@H]2CC3CC[C@H](C2C(=O)OC)N3C)cc1` (stereo partly specified): the half-maximal inhibitory concentration (IC50) was determined as 2.37 nM in assay [2], 15.7 nM in assay [3] and 820 nM in assay [5]. Further, the Ki in assay [1] came to 494 nM; in assay [4] it was 1.43 nM.

As to `COC(=O)C1[C@@H](c2ccc(C#CCCCCO)cc2)CC2CC[C@H]1N2C` (stereo partly specified), the figures for the concentration for half-maximal inhibition (IC50) in assay [2], in assay [3] and in assay [5] were 57 nM, 828 nM and 9500 nM, respectively. Moreover, the inhibitory constant (Ki) amounted to 5720 nM in assay [1] and 75 nM in assay [4].

With `COC(=O)C1[C@@H](c2ccc(C#CCc3ccccc3)cc2)CC2CC[C@H]1N2C` (stereo partly specified), the IC50 amounted to 1.82 nM in assay [2], 13.1 nM in assay [3] and 27.4 nM in assay [5]. Further, the Ki in assay [1] is 16.5 nM; in assay [4], 1.19 nM.

On to `COC(=O)C1[C@@H](c2ccc(C#Cc3ccccc3)cc2)CC2CC[C@H]1N2C` (stereo partly specified), for which the IC50 in assay [2] is 3.7 nM; in assay [3] it was 46.8 nM; in assay [5], 347 nM. The results for the inhibitory constant (Ki) in assay [1] and in assay [4] were 209 nM and 4.3 nM, respectively.

In the case of `COC(=O)C1[C@@H](c2ccc(C#CCCc3ccccc3)cc2)CC2CC[C@H]1N2C` (stereo partly specified), the IC50 is 6.28 nM in assay [2], 2180 nM in assay [3] and 1470 nM in assay [5]. In addition, the Ki in assay [1] was determined as 885 nM; in assay [4], 198 nM.

Take `COC(=O)C1C(c2ccc3ccccc3c2)CC2CC[C@H]1N2C` (stereo partly specified): the 50% inhibitory concentration (IC50) in assay [2] came to 1.1 nM; in assay [3] it was 11.4 nM; in assay [5], 70.2 nM. For the same compound, the results for the Ki in assay [1] and in assay [4] were 42.3 nM and 1.05 nM, respectively.

For `COC(=O)C1[C@@H](c2ccc(C#CCCCc3ccccc3)cc2)CC2CC[C@H]1N2C` (stereo partly specified), the results for the IC50 in assay [2], in assay [3] and in assay [5] were 300 nM, 1340 nM and 4450 nM, respectively. Moreover, the Ki in assay [1] is 2680 nM; in assay [4], 122 nM.

For `COC(=O)C1[C@@H](c2ccc(-c3ccccc3)cc2)CC2CC[C@H]1N2C` (stereo partly specified), the half-inhibitory concentration (IC50) in assay [2] amounted to 15.6 nM; in assay [3] it was 95.8 nM; in assay [5], 1480 nM. Besides, the inhibitory constant (Ki) in assay [1] was 892 nM; in assay [4] it was 8.7 nM.

Consider `COC(=O)C1[C@@H](c2ccc(CCc3ccccc3)cc2)CC2CC[C@H]1N2C` (stereo partly specified), for which the concentration for half-maximal inhibition (IC50) in assay [2] stood at 5.14 nM; in assay [3], 234 nM; in assay [5], 10.8 nM. The inhibition constant (Ki) in assay [1] came out at 6.5 nM; in assay [4], 21.3 nM.

Turning to `COC(=O)C1[C@@H](c2ccc(CCCc3ccccc3)cc2)CC2CC[C@H]1N2C` (stereo partly specified), the values for the IC50 in assay [2], in assay [3] and in assay [5] were 351 nM, 1240 nM and 14200 nM, respectively. The inhibitory constant (Ki) in assay [1] was determined as 8500 nM; in assay [4], 113 nM.

Regarding `C=C(c1ccccc1)c1ccc([C@H]2CC3CC[C@H](C2C(=O)OC)N3C)cc1` (stereo partly specified), the IC50 in assay [2] worked out at 474 nM; in assay [3], 2710 nM; in assay [5], 7060 nM. The Ki is 4260 nM in assay [1] and 246 nM in assay [4].

Take `COC(=O)C1[C@@H](c2ccc(Cc3ccccc3)cc2)CC2CC[C@H]1N2C` (stereo partly specified): the concentration for half-maximal inhibition (IC50) in assay [2] was found to be 526 nM; in assay [3], 7240 nM; in assay [5], 6670 nM. The Ki turned out to be 606 nM in assay [1] and 658 nM in assay [4].

For `COC(=O)C1[C@@H](c2ccc(/C=C/Cc3ccccc3)cc2)CC2CC[C@H]1N2C` (stereo partly specified), the IC50 in assay [2] is 15.8 nM; in assay [3], 781 nM; in assay [5] it was 1250 nM. For the same compound, the Ki was 759 nM in assay [1] and 71 nM in assay [4].

In the case of `COC(=O)C1[C@@H](c2ccc(/C=C\c3ccccc3)cc2)CC2CC[C@H]1N2C` (stereo partly specified), in assay [2], the 50% inhibitory concentration (IC50) was 11.7 nM.

Regarding `COC(=O)C1[C@@H](c2ccc(/C=C/c3ccccc3)cc2)CC2CC[C@H]1N2C` (stereo partly specified), the 50% inhibitory concentration (IC50) in assay [2] is 3.09 nM; in assay [3] it was 335 nM; in assay [5] it was 1960 nM. For the same compound, the values for the Ki in assay [1] and in assay [4] were 1180 nM and 30.5 nM, respectively.

`C/C=C\c1ccc([C@H]2CC3CC[C@H](C2C(=O)OC)N3C)cc1` (stereo partly specified): the 50% inhibitory concentration (IC50) in assay [2] is 5.29 nM; in assay [3], 11.4 nM; in assay [5] it was 1590 nM. Moreover, the values for the Ki in assay [1] and in assay [4] were 958 nM and 1.04 nM, respectively.

Compound `COC(=O)C1C2CC[C@H](C[C@H]1c1ccc(C)cc1)N2C` (stereo partly specified) yielded a Ki in assay [1] of 36 nM. In assay [5], this compound gave an IC50 of 60 nM.

For `C#Cc1ccc([C@H]2CC3CC[C@H](C2C(=O)OC)N3C)cc1` (stereo partly specified), the half-maximal inhibitory concentration (IC50) in assay [2] amounted to 1.2 nM; in assay [3] it was 4.4 nM; in assay [5], 83.2 nM. For the same compound, the figures for the Ki in assay [1] and in assay [4] were 50.1 nM and 0.4 nM, respectively.

For the compound `CCc1ccc([C@H]2C[C@H]3CCC(C2C(=O)OC)N3C)cc1` (stereo partly specified), the Ki in assay [1] is 2360 nM; in assay [4], 2.58 nM.

As to `COC(=O)C1=C(c2ccc3ccccc3c2)CC2CCC1N2C` (stereo unspecified), the IC50 is 5.17 nM in assay [2], 345 nM in assay [3] and 372 nM in assay [5]. In addition, the inhibitory constant (Ki) in assay [1] worked out at 224 nM; in assay [4], 31.4 nM.
